Test results published in ChEMBL document CHEMBL4715796, “Discovery of Chromane Containing Hepatitis C Virus (HCV) NS5A Inhibitors with Improved Potency against Resistance-Associated Variants” (J Med Chem, 2016).

Experiments:
[1] = system: Nonstructural protein 5A (Hepatitis C virus), Q5L478 [UNDEFINED MUTATION]; assay: Inhibition of NS5A L31V mutant in Hepatitis C virus subtype 1a infected in human HuH7 cells assessed as reduction in viral replication by luciferase reporter gene assay; type: cell-based; conditions: Huh-7
In short: (§1)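 NS5A resistance variants engineered into GT1a-H77 or GT1b-Con1 replicons. Each variant replicon is transfected transiently by electroporation into a Huh7-derived cell line. Percent inhibition is taken from the drop in luciferase signal at each compound concentration, and EC90 is calculated from these. Values are means of at least two experiments.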

[2] = system: T1, Nonstructural protein 5A (Hepatitis C virus), Q5L478 [Y93H]; assay: Inhibition of NS5A Y93H mutant in Hepatitis C virus subtype 1a infected in human HuH7 cells assessed as reduction in viral replication by luciferase reporter gene assay; type: cell-based; conditions: Huh-7; in short: as §1
T1 sequence (whole entry): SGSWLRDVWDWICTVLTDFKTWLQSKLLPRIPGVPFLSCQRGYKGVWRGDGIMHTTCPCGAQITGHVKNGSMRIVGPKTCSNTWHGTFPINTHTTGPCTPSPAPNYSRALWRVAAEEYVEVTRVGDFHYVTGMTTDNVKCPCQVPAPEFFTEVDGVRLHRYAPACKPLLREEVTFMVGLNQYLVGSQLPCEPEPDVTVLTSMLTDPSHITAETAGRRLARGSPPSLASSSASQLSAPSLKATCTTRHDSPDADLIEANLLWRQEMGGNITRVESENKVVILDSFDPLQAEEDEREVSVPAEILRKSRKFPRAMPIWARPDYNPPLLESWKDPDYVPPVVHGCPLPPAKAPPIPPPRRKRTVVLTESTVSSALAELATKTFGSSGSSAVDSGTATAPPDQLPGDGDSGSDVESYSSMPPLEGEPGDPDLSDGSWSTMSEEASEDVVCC

Huh-7 [3] = assay: Inhibition of NS5A in Hepatitis C virus subtype 3a infected in human HuH7 cells assessed as reduction in viral replication by luciferase reporter gene assay; type: cell-based
In short: (§2)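 Transient replicon assay with GT1a-H77, GT1b-Con1 or chimeric replicons, electroporated into a Huh7-derived cell line. Percent inhibition of replication, read as a drop in luciferase signal, was calculated at each concentration to give EC90. Values are means of at least two experiments.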

Huh-7 [4] = assay: Inhibition of NS5A in Hepatitis C virus subtype 2b infected in human HuH7 cells assessed as reduction in viral replication by luciferase reporter gene assay; type: cell-based; in short: as §2
Huh-7 [5] = assay: Inhibition of NS5A in Hepatitis C virus subtype 1a infected in human HuH7 cells assessed as reduction in viral replication by luciferase reporter gene assay; type: cell-based; in short: as §2
Huh-7 [6] = assay: Inhibition of NS5A in Hepatitis C virus subtype 4a infected in human HuH7 cells assessed as reduction in viral replication by luciferase reporter gene assay; type: cell-based; in short: as §2
Huh-7 [7] = assay: Inhibition of NS5A in Hepatitis C virus subtype 1b infected in human HuH7 cells assessed as reduction in viral replication by luciferase reporter gene assay; type: cell-based; in short: as §2
[8] = Oral bioavailability in male Wistar Han rat at 10 mg/kg post overnight fasting measured upto 24 hrs by LC-MS/MS analysis; type: ADME, organism-based; conditions: in vivo
In short: (§3)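 Overnight-fasted male Wistar Han rats or Beagle dogs, two animals per group, 24 h study. IV in 60% PEG200 (rat 2 mg/kg, dog 1 mg/kg). PO in 10% Tween (rat 10 mg/kg, dog 5 mg/kg). Blood sampled up to 24 h, plasma separated by centrifugation, and drug measured by LC/MS. MRT reported for the IV route.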

[9] = Drug concentration in male Wistar Han rat at 10 mg/kg, po measured after 24 hrs by LC/MS analysis; type: ADME, organism-based; conditions: in vivo, read-out: Drug uptake; in short: as §3
[10] = Cmax in male Wistar Han rats at 10 mg/kg, po administered post overnight fasting measured upto 24 hrs by LC-MS/MS analysis; type: ADME, organism-based; design: route oral, dose 10 mg/kg, time <=24; conditions: rat, in vivo; in short: as §3
[11] = AUC in male Wistar Han rats at 10 mg/kg, po administered post overnight fasting measured upto 24 hrs by LC-MS/MS analysis; type: ADME, organism-based; design: route oral, dose 10 mg/kg, time <=24; conditions: rat, in vivo; in short: as §3
[12] = Clearance in male Wistar Han rats at 2 mg/kg, iv administered post overnight fasting measured upto 24 hrs by LC-MS/MS analysis; type: ADME, organism-based; conditions: rat, in vivo; in short: as §3
[13] = Half-life in male Wistar Han rats at 2 mg/kg, iv administered post overnight fasting measured upto 24 hrs by LC-MS/MS analysis; type: ADME, organism-based; conditions: rat, in vivo; in short: as §3
[14] = Selectivity ratio of EC90 for inhibition of NS5A in Hepatitis C virus subtype 3a infected in human HuH7 cells assessed as reduction in viral to EC90 for inhibition of NS5A in Hepatitis C virus subtype 1a; type: cell-based
[15] = Selectivity ratio of EC90 for inhibition of NS5A in Hepatitis C virus subtype 2b infected in human HuH7 cells assessed as reduction in viral to EC90 for inhibition of NS5A in Hepatitis C virus subtype 1a; type: cell-based
[16] = Selectivity ratio of EC90 for inhibition of NS5A in Hepatitis C virus subtype 1b infected in human HuH7 cells assessed as reduction in viral to EC90 for inhibition of NS5A in Hepatitis C virus subtype 1a; type: cell-based
In short: (§4)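 Fold shift calculated against the GT1a EC90, using EC90 values from the luciferase replicon assay in Huh7-derived cells.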

[17] = Selectivity ratio of EC90 for inhibition of NS5A L31V mutant in Hepatitis C virus subtype 1a infected in human HuH7 cells assessed as reduction in viral to EC90 for inhibition of NS5A in Hepatitis C virus subtype 1a; type: cell-based
In short: (§5)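 Fold shift is calculated against the GT1a EC90. The variant EC90 comes from a transient replicon assay: the NS5A variant is introduced into a GT1a-H77 or GT1b-Con1 replicon and electroporated into Huh7-derived cells. The read-out is reduced luciferase signal. EC90s are means of at least two experiments.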

[18] = Selectivity ratio of EC90 for inhibition of NS5A Y93H mutant in Hepatitis C virus subtype 1a infected in human HuH7 cells assessed as reduction in viral to EC90 for inhibition of NS5A in Hepatitis C virus subtype 1a; type: cell-based; in short: as §5
[19] = Selectivity ratio of EC90 for inhibition of NS5A in Hepatitis C virus subtype 4a infected in human HuH7 cells assessed as reduction in viral to EC90 for inhibition of NS5A in Hepatitis C virus subtype 1a; type: cell-based; in short: as §4

SMILES | EC90 [1] [nM] | EC90 [2] [nM] | EC90 (Huh-7 [3]) [nM] | EC90 (Huh-7 [4]) [nM] | EC90 (Huh-7 [5]) [nM] | EC90 (Huh-7 [6]) [nM] | EC90 (Huh-7 [7]) [nM] | bioavailability [8] [%] | concentration at 24 h [9] [nM] | Cmax [10] [nM] | AUC at 24 h [11] [µM·h] | clearance [12] [mL/min/kg] | half-life [13] [h] | Selectivity ratio [14] | Selectivity ratio [15] | Selectivity ratio [16] | Selectivity ratio [17] | Selectivity ratio [18] | Selectivity ratio [19]
COC(=O)N[C@H](C(=O)N1CCC[C@H]1c1ncc(-c2cc(F)c3c(c2)OC(c2ccc4ccccc4c2)n2c-3cc3cc(-c4cnc([C@@H]5CCCN5C(=O)[C@@H](NC(=O)OC)C(C)C)[nH]4)ccc32)[nH]1)C(C)C (some centres not stated) | 0.2 | 7 | 0.04 | 1 | 0.02 |  |  |  |  |  |  |  |  |  |  |  |  |  | 
COC(=O)N[C@H](C(=O)N1CCC[C@H]1c1ncc(-c2cc(F)c3c(c2)OC(c2ccc4c(c2)OCCC4(F)F)n2c-3cc3cc(-c4cnc([C@@H]5CCCN5C(=O)[C@@H](NC(=O)OC)C(C)C)[nH]4)ccc32)[nH]1)C(C)C (some centres not stated) | 0.01 | 0.7 | 0.007 | 0.2 | 0.002 | 0.002 | 0.002 |  |  |  |  |  |  |  |  |  |  |  | 
COC(=O)N[C@H](C(=O)N1CCC[C@H]1c1ncc(-c2cc(F)c3c(c2)OC(c2cccc4ccccc24)n2c-3cc3cc(-c4cnc([C@@H]5CCCN5C(=O)[C@@H](NC(=O)OC)C(C)C)[nH]4)ccc32)[nH]1)C(C)C (some centres not stated) | 0.09 | 32 | 0.1 | 31 | 0.01 |  |  |  |  |  |  |  |  |  |  |  |  |  | 
COC(=O)N[C@H](C(=O)N1CCC[C@H]1c1ncc(-c2cc(F)c3c(c2)OC(c2ccc4c(c2)OCC4)n2c-3cc3cc(-c4cnc([C@@H]5CCCN5C(=O)[C@@H](NC(=O)OC)C(C)C)[nH]4)ccc32)[nH]1)C(C)C (mixture of isomers) | 0.5 | 6 | 0.1 | 3 | 0.02 |  |  |  |  |  |  |  |  |  |  |  |  |  | 
COC(=O)N[C@H](C(=O)N1CCC[C@H]1c1ncc(-c2cc(F)c3c(c2)OC(c2ccc4c(c2)O[C@H](C)CC4)n2c-3cc3cc(-c4cnc([C@@H]5CCCN5C(=O)[C@@H](NC(=O)OC)C(C)C)[nH]4)ccc32)[nH]1)C(C)C (some centres not stated) | 0.02 | 0.7 | 0.01 | 0.9 | 0.003 | 0.005 | 0.005 |  |  |  |  |  |  |  |  |  |  |  | 
COC(=O)N[C@H](C(=O)N1CCC[C@H]1c1ncc(-c2cc(F)c3c(c2)OC(c2ccc4c(c2)OCO4)n2c-3cc3cc(-c4cnc([C@@H]5CCCN5C(=O)[C@@H](NC(=O)OC)C(C)C)[nH]4)ccc32)[nH]1)C(C)C (some centres not stated) | 0.2 | 4 | 1 | 3 | 0.008 |  |  |  |  |  |  |  |  |  |  |  |  |  | 
COC(=O)N[C@H](C(=O)N1CCC[C@H]1c1ncc(-c2cc(F)c3c(c2)OC(c2ccc4c(c2)OC(F)(F)O4)n2c-3cc3cc(-c4cnc([C@@H]5CCCN5C(=O)[C@@H](NC(=O)OC)C(C)C)[nH]4)ccc32)[nH]1)C(C)C (some centres not stated) | 0.5 | 8 | 0.1 | 5 | 0.004 |  |  |  |  |  |  |  |  |  |  |  |  |  | 
COC(=O)N[C@H](C(=O)N1CCC[C@H]1c1ncc(-c2cc(F)c3c(c2)OC(c2ccc4cccnc4c2)n2c-3cc3cc(-c4cnc([C@@H]5CCCN5C(=O)[C@@H](NC(=O)OC)C(C)C)[nH]4)ccc32)[nH]1)C(C)C (some centres not stated) | 0.2 | 4 | 0.3 | 3 | 0.01 |  |  |  |  |  |  |  |  |  |  |  |  |  | 
COC(=O)N[C@H](C(=O)N1CCC[C@H]1c1ncc(-c2cc(F)c3c(c2)OC(c2ccc4c(c2)OCCC4)n2c-3cc3cc(-c4cnc([C@@H]5CCCN5C(=O)[C@@H](NC(=O)OC)C(C)C)[nH]4)ccc32)[nH]1)C(C)C.O=C(O)C(F)(F)F.O=C(O)C(F)(F)F (some centres not stated) |  |  |  |  |  |  |  | 5 | 17 | 86 | 1.35 | 8 | 5.8 |  |  |  |  |  | 
COC(=O)N[C@H](C(=O)N1CCC[C@H]1c1ncc(-c2cc(F)c3c(c2)OC(c2ccc4c(c2)OCC(=O)N4C)n2c-3cc3cc(-c4cnc([C@@H]5CCCN5C(=O)[C@@H](NC(=O)OC)C(C)C)[nH]4)ccc32)[nH]1)C(C)C (some centres not stated) |  | 3 | 0.01 | 2 | 0.002 |  |  |  |  |  |  |  |  |  |  |  |  |  | 
COC(=O)N[C@H](C(=O)N1CCC[C@H]1c1ncc(-c2cc(F)c3c(c2)OC(c2ccc4c(c2)OCC[C@H]4C)n2c-3cc3cc(-c4cnc([C@@H]5CCCN5C(=O)[C@@H](NC(=O)OC)C(C)C)[nH]4)ccc32)[nH]1)C(C)C (some centres not stated) | 0.007 | 0.2 | 0.006 | 0.2 | 0.004 | 0.003 | 0.002 |  |  |  |  |  |  | 2 | 50 | 1 | 2 | 50 | 1
COC(=O)N[C@H](C(=O)N1CCC[C@H]1c1ncc(-c2cc(F)c3c(c2)OC(c2ccc4c(c2)OCC[C@@H]4C)n2c-3cc3cc(-c4cnc([C@@H]5CCCN5C(=O)[C@@H](NC(=O)OC)C(C)C)[nH]4)ccc32)[nH]1)C(C)C (some centres not stated) | 0.01 | 0.2 | 0.01 | 0.2 | 0.004 | 0.003 | 0.002 |  |  |  |  |  |  | 3 | 50 | 1 | 3 | 50 | 1
COC(=O)N[C@H](C(=O)N1CCC[C@H]1c1ncc(-c2cc(F)c3c(c2)OC(c2ccc4c(c2)O[C@@H](C)CC4)n2c-3cc3cc(-c4cnc([C@@H]5CCCN5C(=O)[C@@H](NC(=O)OC)C(C)C)[nH]4)ccc32)[nH]1)C(C)C (some centres not stated) | 0.04 | 0.9 | 0.009 | 0.7 | 0.007 | 0.007 | 0.005 |  |  |  |  |  |  |  |  |  |  |  | 
